Test results reported in ChEMBL document CHEMBL3232956, “Solid-supported synthesis, molecular modeling, and biological activity of long-chain arylpiperazine derivatives with cyclic amino acid amide fragments as 5-HT(7) and 5-HT(1A) receptor ligands” (Eur J Med Chem, 2014).

Legend:
Type in all cases: cell-based
[1] = target: T1, 5-hydroxytryptamine receptor 1A (Homo sapiens, UniProt P08908); experiment: Displacement of [3H]-8-OH-DPAT from human 5-HT1A receptor expressed in HEK293 cells after 1 hr by beta-counting
T1 sequence (P08908 whole entry): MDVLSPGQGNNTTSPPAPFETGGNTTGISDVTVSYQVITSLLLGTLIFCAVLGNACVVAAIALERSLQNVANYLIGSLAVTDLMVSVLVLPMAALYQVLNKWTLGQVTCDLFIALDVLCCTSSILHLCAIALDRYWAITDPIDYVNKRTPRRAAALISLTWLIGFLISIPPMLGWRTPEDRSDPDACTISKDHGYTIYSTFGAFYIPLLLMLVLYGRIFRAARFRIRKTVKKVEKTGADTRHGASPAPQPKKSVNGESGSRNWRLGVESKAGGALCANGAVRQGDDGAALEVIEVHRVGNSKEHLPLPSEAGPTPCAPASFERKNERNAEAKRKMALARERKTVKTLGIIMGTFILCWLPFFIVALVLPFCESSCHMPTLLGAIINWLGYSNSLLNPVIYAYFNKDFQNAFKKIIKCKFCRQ
Outline: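 Human 5-HT1A receptor stably expressed in HEK293 cells; pellet homogenized in 20 vol buffer (50 mM Tris-HCl, 0.1 mM EDTA, 4 mM MgCl2, 0.1% ascorbate, pargyline), spun twice 35,000 g 20 min 4 °C, 15 min 37 °C between spins. Displacement of [3H]-8-OH-DPAT (187 Ci/mmol), 1 h room temperature; filtration, filter-bound radioactivity. Triplicate at 7-8 concentrations (10^-11–10^-4 M); Ki via Cheng-Prusoff.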

[2] = system: HEK293; experiment: Selectivity ratio of Ki for human 5-HT1A receptor expressed in HEK293 cells to Ki for human 5-HT7 receptor expressed in HEK293 cells
Outline: (§1)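 Ratios computed from Ki values from radioligand displacement in HEK293 membranes stably expressing human receptors: [3H]-8-OH-DPAT for 5-HT1A (1 h, room temperature) and [3H]-5-CT for 5-HT7b (1 h, 37 °C), filtration read-out. Each compound in triplicate at 7-8 concentrations (10^-11–10^-4 M); Ki by Cheng-Prusoff.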

[3] = target: 5-hydroxytryptamine receptor 7 (Homo sapiens, UniProt P34969); experiment: Displacement of [3H]-5-CT from human 5-HT7 receptor expressed in HEK293 cells after 1 hr by beta-counting
[4] = system: HEK293; experiment: Selectivity ratio of Ki for human 5-HT7 receptor expressed in HEK293 cells to Ki for human 5-HT1A receptor expressed in HEK293 cells; outline: as §1

5-hydroxytryptamine receptor 7, sequence (P34969 whole entry): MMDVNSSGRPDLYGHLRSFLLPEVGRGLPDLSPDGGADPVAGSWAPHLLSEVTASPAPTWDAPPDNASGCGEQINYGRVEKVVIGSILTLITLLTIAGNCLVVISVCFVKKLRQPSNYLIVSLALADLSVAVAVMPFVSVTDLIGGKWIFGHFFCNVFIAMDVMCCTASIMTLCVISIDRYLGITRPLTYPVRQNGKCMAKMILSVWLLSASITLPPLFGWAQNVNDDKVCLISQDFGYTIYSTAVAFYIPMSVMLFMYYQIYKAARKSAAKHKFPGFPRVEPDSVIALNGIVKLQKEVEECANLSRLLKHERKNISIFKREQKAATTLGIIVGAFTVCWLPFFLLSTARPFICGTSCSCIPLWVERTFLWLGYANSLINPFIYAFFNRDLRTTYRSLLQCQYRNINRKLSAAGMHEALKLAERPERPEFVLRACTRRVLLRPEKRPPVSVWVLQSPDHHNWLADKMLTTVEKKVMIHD

| SMILES | Ki [1] [nM] | Ratio Ki [2] | Ki [3] [nM] | Ratio Ki [4] |
| --- | --- | --- | --- | --- |
| NC(=O)[C@@H]1Cc2ccccc2CN1C(=O)CCCCN1CCN(c2ccc(Cl)cc2)CC1 | 211 | < 1 | 223 | 1 |
| NC(=O)[C@@H]1CCCN1C(=O)CCCCN1CCN(c2cccc(Cl)c2Cl)CC1 | 83 | < 1 | 113 | < 1 |
| CSc1ccccc1N1CCN(CCCCC(=O)N2CCC[C@H]2C(N)=O)CC1 | 47 | < 1 | 163 | 3 |
| NC(=O)[C@@H]1Cc2ccccc2CN1C(=O)CCCCCN1CCN(c2cccc(Cl)c2)CC1 | 499 | < 1 | 725 | 1 |
| NC(=O)[C@@H]1Cc2ccccc2CN1C(=O)CCCCCN1CCN(c2cccc(Cl)c2Cl)CC1 | 16 | < 1 | 95 | 6 |
| CSc1ccccc1N1CCN(Cc2ccc(C(=O)N3CCC[C@H]3C(N)=O)cc2)CC1 | 313 | < 1 | 567 | 2 |
| NC(=O)[C@@H]1CCCN1C(=O)CCCCCN1CCN(c2ccccc2F)CC1 | 141 | < 1 | 3130 | 22 |
| NC(=O)[C@@H]1Cc2ccccc2CN1C(=O)CCCCCCN1CCN(c2noc3ccccc23)CC1 | 89 | 3 | 28 | < 1 |
| COc1ccccc1N1CCN(Cc2ccc(C(=O)N3CCC[C@H]3C(N)=O)cc2)CC1 | 6310 | 2 | 4150 | < 1 |
| CSc1ccccc1N1CCN(CCCCCC(=O)NC2CCCc3ccccc32)CC1 (stereo unspecified) | – | – | 0.22 | – |
| NC(=O)[C@@H]1Cc2ccccc2CN1C(=O)CCCCN1CCN(c2ccc(F)cc2)CC1 | 1910 | 6 | 295 | < 1 |
| CSc1ccccc1N1CCN(CCCCCC(=O)N2Cc3ccccc3C[C@H]2C(N)=O)CC1 | < 1 | < 1 | 78 | > 78 |
| NC(=O)[C@@H]1CCCN1C(=O)CCCCCN1CCN(c2noc3ccccc23)CC1 | 214 | 4 | 50 | < 1 |
| CSc1ccccc1N1CCN(CCCCC(=O)N2Cc3ccccc3C[C@H]2C(N)=O)CC1 | 18 | < 1 | 51 | 3 |
| CSc1ccccc1N1CCN(CCCCCC(=O)N2CCC[C@H]2C(N)=O)CC1 | 14 | < 1 | 153 | 11 |
| CSc1ccccc1N1CCN(CCCCCCC(=O)N2Cc3ccccc3C[C@H]2C(N)=O)CC1 | 2 | < 1 | 111 | 55 |
| CSc1ccccc1N1CCN(Cc2ccc(C(=O)N3Cc4ccccc4C[C@H]3C(N)=O)cc2)CC1 | 122 | < 1 | 148 | 1 |
| COc1ccccc1N1CCN(CCCCCC(=O)N2Cc3ccccc3C[C@H]2C(N)=O)CC1 | 12 | < 1 | 302 | 25 |

| SMILES | Ki [1] [nM] | Ratio Ki [2] | Ki [3] [nM] | Ratio Ki [4] |
| --- | --- | --- | --- | --- |
| NC(=O)[C@@H]1CCCN1C(=O)CCCCN1CCN(c2noc3ccccc23)CC1 | 2910 | 27 | 108 | < 1 |
| COc1ccccc1N1CCN(CCCCC(=O)N2Cc3ccccc3C[C@H]2C(N)=O)CC1 | 107 | < 1 | 551 | 5 |
| NC(=O)[C@@H]1Cc2ccccc2CN1C(=O)CCCCCN1CCN(c2ccccc2O)CC1 | 72 | < 1 | 476 | 7 |
| NC(=O)[C@@H]1Cc2ccccc2CN1C(=O)CCCCCN1CCN(c2ccccc2Cl)CC1 | 236 | < 1 | 393 | 2 |
| NC(=O)[C@@H]1Cc2ccccc2CN1C(=O)CCCCCN1CCN(c2ccc(F)cc2)CC1 | 643 | 6 | 107 | < 1 |
| NC(=O)[C@@H]1CCCN1C(=O)CCCCCN1CCN(c2cccc(Cl)c2Cl)CC1 | 4 | < 1 | 179 | 45 |
| COc1ccccc1N1CCN(CCCCCC(=O)N2CCC[C@H]2C(N)=O)CC1 | 44 | < 1 | 1200 | 27 |
| COc1ccccc1N1CCN(CCCCC(=O)N2CCC[C@H]2C(N)=O)CC1 | 214 | < 1 | 634 | 3 |
| NC(=O)[C@@H]1CCCN1C(=O)CCCCCCN1CCN(c2noc3ccccc23)CC1 | 122 | 1 | 101 | < 1 |
| NC(=O)[C@@H]1CCCN1C(=O)CCCCCN1CCN(c2ccc(F)cc2)CC1 | 573 | < 1 | 1190 | 2 |
| COc1ccccc1N1CCN(Cc2ccc(C(=O)N3Cc4ccccc4C[C@H]3C(N)=O)cc2)CC1 | 77 | < 1 | 579 | 7 |
| NC(=O)[C@@H]1CCCN1C(=O)CCCCN1CCN(c2ccccc2O)CC1 | 52 | < 1 | 1870 | 36 |
| NC(=O)[C@@H]1Cc2ccccc2CN1C(=O)c1ccc(CN2CCN(c3cccc(Cl)c3Cl)CC2)cc1 | 212 | < 1 | 1200 | 6 |
| CSc1ccccc1N1CCN(CCCCCCC(=O)N2CCC[C@H]2C(N)=O)CC1 | 23 | < 1 | 495 | 21 |
| NC(=O)[C@@H]1Cc2ccccc2CN1C(=O)CCCCN1CCN(c2noc3ccccc23)CC1 | 377 | 21 | 18 | < 1 |
| NC(=O)[C@@H]1Cc2ccccc2CN1C(=O)CCCCCN1CCN(c2noc3ccccc23)CC1 | 230 | 10 | 22 | < 1 |
| NC(=O)[C@@H]1CCCN1C(=O)CCCCCN1CCN(c2ccccc2Cl)CC1 | 232 | < 1 | 1310 | 6 |
| NC(=O)[C@@H]1CCCN1C(=O)CCCCCN1CCN(c2cccc(Cl)c2)CC1 | 38 | < 1 | 478 | 13 |
